Measurements reported in ChEMBL document CHEMBL1641579, “Synthesis and biological evaluation of 7-substituted-1-(3-bromophenylamino)isoquinoline-4-carbonitriles as inhibitors of myosin light chain kinase and epidermal growth factor receptor” (Bioorg Med Chem, 2011).

Legend:
Assay type in all cases: functional
[1] = Growth inhibition of human HCC515 cells assessed as ATP level after 96 hrs by CellTiter-Glo assay; settings: HCC515, 96 h
Outline: (§1)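 NSCLC lines maintained as in earlier work and authenticated by mutational analysis and SNP arrays. Cells were plated in 384-well format and allowed 24 h before compound addition as 10 threefold serial dilutions (DMSO stocks). After 96 h, viability was read as cellular ATP by CellTiter-Glo. GI50 was fitted with an R package.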

[2] = Growth inhibition of human HCC2429 cells assessed as ATP level after 96 hrs by CellTiter-Glo assay; settings: HCC2429, 96 h; outline: as §1
NCI-H647 = assay: Growth inhibition of human NCI-H647 cells assessed as ATP level after 96 hrs by CellTiter-Glo assay; settings: NCI-H647, 96 h
NCI-H2087 = assay: Growth inhibition of human NCI-H2087 cells assessed as ATP level after 96 hrs by CellTiter-Glo assay; settings: NCI-H2087, 96 h
[3] = Growth inhibition of human HCC364 cells assessed as ATP level after 96 hrs by CellTiter-Glo assay; settings: HCC364, 96 h; outline: as §1
NCI-H1650 = assay: Growth inhibition of human NCI-H1650 cells assessed as ATP level after 96 hrs by CellTiter-Glo assay; settings: NCI-H1650, 96 h; outline: as §1
NCI-H1734 = assay: Growth inhibition of human NCI-H1734 cells assessed as ATP level after 96 hrs by CellTiter-Glo assay; settings: NCI-H1734, 96 h; outline: as §1
[4] = Growth inhibition of human NCI-H2887 cells assessed as ATP level after 96 hrs by CellTiter-Glo assay; settings: NCI-H2887, 96 h
NCI-H322M = assay: Growth inhibition of human NCI-H322M cells assessed as ATP level after 96 hrs by CellTiter-Glo assay
NCI-H1563 = assay: Growth inhibition of human NCI-H1563 cells assessed as ATP level after 96 hrs by CellTiter-Glo assay; settings: NCI-H1563, 96 h; outline: as §1
[5] = Growth inhibition of human HCC827 cells assessed as ATP level after 96 hrs by CellTiter-Glo assay; settings: HCC827, 96 h; outline: as §1
[6] = Growth inhibition of human NCI-H2110 cells assessed as ATP level after 96 hrs by CellTiter-Glo assay; settings: NCI-H2110, 96 h
A549 = assay: Growth inhibition of human A549 cells assessed as ATP level after 96 hrs by CellTiter-Glo assay; settings: A549, 96 h; outline: as §1
NCI-H1395 = assay: Growth inhibition of human NCI-H1395 cells assessed as ATP level after 96 hrs by CellTiter-Glo assay; settings: NCI-H1395, 96 h; outline: as §1
EKVX = assay: Growth inhibition of human EKVX cells assessed as ATP level after 96 hrs by CellTiter-Glo assay; outline: as §1
[7] = Growth inhibition of human LouNH91 cells assessed as ATP level after 96 hrs by CellTiter-Glo assay; settings: LOU-NH91, 96 h; outline: as §1
NCI-H1666 = assay: Growth inhibition of human NCI-H1666 cells assessed as ATP level after 96 hrs by CellTiter-Glo assay; settings: NCI-H1666, 96 h; outline: as §1
[8] = Growth inhibition of human HCC4006 cells assessed as ATP level after 96 hrs by CellTiter-Glo assay; settings: HCC4006, 96 h; outline: as §1
NCI-H2009 = assay: Growth inhibition of human NCI-H2009 cells assessed as ATP level after 96 hrs by CellTiter-Glo assay; settings: NCI-H2009, 96 h
HOP-62 = assay: Growth inhibition of human HOP62 cells assessed as ATP level after 96 hrs by CellTiter-Glo assay; settings: HOP-62, 96 h; outline: as §1
NCI-H1770 = assay: Growth inhibition of human NCI-H1770 cells assessed as ATP level after 96 hrs by CellTiter-Glo assay; settings: NCI-H1770, 96 h; outline: as §1
NCI-H2347 = assay: Growth inhibition of human NCI-H2347 cells assessed as ATP level after 96 hrs by CellTiter-Glo assay; settings: NCI-H2347, 96 h
NCI-H1755 = assay: Growth inhibition of human NCI-H1755 cells assessed as ATP level after 96 hrs by CellTiter-Glo assay; settings: NCI-H1755, 96 h; outline: as §1
NCI-H1993 = assay: Growth inhibition of human NCI-H1993 cells assessed as ATP level after 96 hrs by CellTiter-Glo assay; settings: NCI-H1993, 96 h
[9] = Growth inhibition of human HCC1195 cells assessed as ATP level after 96 hrs by CellTiter-Glo assay; outline: as §1
[10] = Growth inhibition of human NCI-H1568 cells assessed as ATP level after 96 hrs by CellTiter-Glo assay; settings: NCI-H1568, 96 h; outline: as §1
A-427 = assay: Growth inhibition of human A427 cells assessed as ATP level after 96 hrs by CellTiter-Glo assay; settings: A-427, 96 h; outline: as §1
[11] = Growth inhibition of human H3255 cells assessed as ATP level after 96 hrs by CellTiter-Glo assay; settings: NCI-H3255, 96 h; outline: as §1
[12] = Growth inhibition of human NCI-H2882 cells assessed as ATP level after 96 hrs by CellTiter-Glo assay; settings: NCI-H2882, 96 h
NCI-H157 = assay: Growth inhibition of human NCI-H157 cells assessed as ATP level after 96 hrs by CellTiter-Glo assay; settings: NCI-H157, 96 h; outline: as §1
PC-9 = assay: Growth inhibition of human PC9 cells assessed as ATP level after 96 hrs by CellTiter-Glo assay; settings: PC-9, 96 h
NCI-H2122 = assay: Growth inhibition of human NCI-H2122 cells assessed as ATP level after 96 hrs by CellTiter-Glo assay; settings: NCI-H2122, 96 h
NCI-H2052 = assay: Growth inhibition of human NCI-H2052 cells assessed as ATP level after 96 hrs by CellTiter-Glo assay; settings: NCI-H2052, 96 h
NCI-H2030 = assay: Growth inhibition of human NCI-H2030 cells assessed as ATP level after 96 hrs by CellTiter-Glo assay; settings: NCI-H2030, 96 h
[13] = Growth inhibition of human HCC366 cells assessed as ATP level after 96 hrs by CellTiter-Glo assay; settings: HCC366, 96 h; outline: as §1
[14] = Growth inhibition of human HCC95 cells assessed as ATP level after 96 hrs by CellTiter-Glo assay; settings: HCC95, 96 h; outline: as §1
[15] = Growth inhibition of human NCI-H1819 cells assessed as ATP level after 96 hrs by CellTiter-Glo assay; settings: NCI-H1819, 96 h
Outline: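 NSCLC lines maintained as previously described, authenticated by mutational analysis and SNP arrays. Cells seeded and incubated 24 h, then given compound (DMSO stocks) as 10 threefold serial dilutions. Viability read after 96 h as cellular ATP content (CellTiter-Glo). GI50 derived by curve fitting of half-maximal inhibition.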

In the case of `CN(C)C/C=C/C(=O)Nc1ccc2c(C#N)cnc(Nc3cccc(Br)c3)c2c1`, the GI50 [1] is reported as 20.4 µM, the GI50 [2] is reported as 19.5 µM and the GI50 (NCI-H647) is reported as 26.3 µM. The GI50 (NCI-H2087) was 17 µM, the GI50 [3] was 21.9 µM and the GI50 (NCI-H1650) was 15.7 µM. It also gave a GI50 (NCI-H1734) of 24.3 µM, a GI50 [4] of 15.5 µM and a GI50 (NCI-H322M) of 21.4 µM. It also gave a GI50 (NCI-H1563) of 30.9 µM, a GI50 [5] of 14.3 µM and a GI50 [6] of 13.2 µM. For the same compound, the GI50 (A549) was 40 µM, the GI50 (NCI-H1395) was 31.3 µM and the GI50 (EKVX) was 14.5 µM. For the same compound, the GI50 [7] was 15.7 µM, the GI50 (NCI-H1666) was 28.8 µM and the GI50 [8] was 13.3 µM. The GI50 (NCI-H2009) was 26.3 µM, the GI50 (HOP-62) was 26.9 µM and the GI50 (NCI-H1770) was 9.02 µM. It also gave a GI50 (NCI-H2347) of 22.9 µM, a GI50 (NCI-H1755) of 9.89 µM and a GI50 (NCI-H1993) of 12.9 µM. It also gave a GI50 [9] of 17.6 µM, a GI50 [10] of 30.9 µM and a GI50 (A-427) of 15.8 µM. For the same compound, the GI50 [11] was 4.32 µM, the GI50 [12] was 23.7 µM and the GI50 (NCI-H157) was 12 µM. For the same compound, the GI50 (PC-9) was 4.68 µM, the GI50 (NCI-H2122) was 18.8 µM and the GI50 (NCI-H2052) was 21.6 µM. The GI50 (NCI-H2030) was 34.3 µM, the GI50 [13] was 16.6 µM and the GI50 [14] was 13.3 µM. For the same compound, the GI50 [15] was 7.59 µM.
